Test results from ChEMBL document CHEMBL1145905, “Design and synthesis of novel dimeric morphinan ligands for kappa and micro opioid receptors” (J Med Chem, 2003).
Active and inactive are the calls of the source. The rule behind the calls is not given here.

Assays:
[1] = target: T1, Kappa-type opioid receptor (Homo sapiens, UniProt P41145); assay: Inhibitory activity against Opioid receptor kappa 1 in chinese Hamster Ovary (CHO) cell membranes was determined using [3H]U-69593 radioligand
Mu-type opioid receptor [2] = target: T2, Mu-type opioid receptor (Homo sapiens, UniProt P35372); assay: Inhibitory activity against Opioid receptor mu 1 in chinese Hamster Ovary (CHO) cells membranes was determined using [3H]-DAMGO radioligand; assay type: cell-based
T2 sequence (P35372 whole entry): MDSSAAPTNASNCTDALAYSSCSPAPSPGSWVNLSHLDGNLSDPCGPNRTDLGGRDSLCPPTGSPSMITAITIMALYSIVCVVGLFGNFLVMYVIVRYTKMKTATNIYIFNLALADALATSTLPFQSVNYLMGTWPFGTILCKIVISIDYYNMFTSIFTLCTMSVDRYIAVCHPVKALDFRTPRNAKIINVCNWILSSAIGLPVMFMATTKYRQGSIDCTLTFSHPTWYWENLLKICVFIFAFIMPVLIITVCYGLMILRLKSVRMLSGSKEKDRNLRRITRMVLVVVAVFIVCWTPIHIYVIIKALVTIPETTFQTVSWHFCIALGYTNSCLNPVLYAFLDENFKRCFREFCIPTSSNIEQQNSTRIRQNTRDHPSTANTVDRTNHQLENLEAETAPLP

[3] = target: Delta-type opioid receptor (Homo sapiens, UniProt P41143); assay: Inhibitory activity against Opioid receptor delta 1 in chinese Hamster Ovary (CHO) cell membranes was determined using [3H]naltrindole radioligand
Chain of Delta-type opioid receptor (P41143 whole entry): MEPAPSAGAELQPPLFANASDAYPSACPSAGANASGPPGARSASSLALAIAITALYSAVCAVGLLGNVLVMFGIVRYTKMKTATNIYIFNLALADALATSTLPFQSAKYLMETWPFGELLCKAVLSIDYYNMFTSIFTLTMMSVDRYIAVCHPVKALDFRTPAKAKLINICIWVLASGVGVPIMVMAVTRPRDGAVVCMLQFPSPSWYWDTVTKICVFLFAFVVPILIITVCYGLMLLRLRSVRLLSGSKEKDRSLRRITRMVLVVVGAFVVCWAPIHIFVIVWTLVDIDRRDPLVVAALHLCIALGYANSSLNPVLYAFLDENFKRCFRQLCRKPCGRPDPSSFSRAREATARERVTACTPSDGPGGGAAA

[4] = target: Opioid receptors; delta & kappa (Homo sapiens) (UniProt P41145+P41143); assay: Selective inhibitory activity was determined against kappa & delta opioid receptor in chinese Hamster Ovary (CHO) cell membranes
Chain of Opioid receptors; delta & kappa (Homo sapiens) (P41143 whole entry, looked up): as the sequence (P41143 whole entry) above
Chain of Opioid receptors; delta & kappa (Homo sapiens) (P41145 whole entry, looked up): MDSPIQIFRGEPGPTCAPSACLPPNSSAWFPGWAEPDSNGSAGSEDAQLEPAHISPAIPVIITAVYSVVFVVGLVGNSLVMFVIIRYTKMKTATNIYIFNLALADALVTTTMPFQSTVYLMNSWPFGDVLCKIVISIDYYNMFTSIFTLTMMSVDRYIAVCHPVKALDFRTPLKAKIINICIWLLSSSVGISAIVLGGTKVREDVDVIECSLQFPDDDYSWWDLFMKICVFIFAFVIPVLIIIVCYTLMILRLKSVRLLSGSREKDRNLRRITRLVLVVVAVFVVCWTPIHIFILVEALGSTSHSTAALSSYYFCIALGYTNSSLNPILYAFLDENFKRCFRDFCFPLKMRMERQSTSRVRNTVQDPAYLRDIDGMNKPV

[5] = target: Opioid receptors; mu & kappa (Homo sapiens) (UniProt P41145+P35372); assay: Selective inhibitory activity was determined against kappa & mu opioid receptor in chinese Hamster Ovary (CHO) cell membranes
Chain of Opioid receptors; mu & kappa (Homo sapiens) (P35372 whole entry, looked up): as the sequence (P35372 whole entry) above
Chain of Opioid receptors; mu & kappa (Homo sapiens) (P41145 whole entry, looked up): as the sequence (P41145 whole entry, looked up) above

[6] = target: T1, Kappa-type opioid receptor; assay: Maximal percent inhibitory activity in stimulating [35S]-GTP-gamma S binding mediated by the Opioid receptor kappa 1 in chinese Hamster Ovary (CHO) cell membranes; No Effect; assay type: functional
How it was run: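 Antagonist mode: human κ-CHO membranes (15 μg protein) with 100 nM U50,488 plus varying compound concentrations, 3 μM GDP, […] [35S]GTPγS, 60 min at 30 °C, pH 7.4 buffer with Mg2+/NaCl/EGTA; filtration, counting.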

Mu-type opioid receptor [7] = target: T2, Mu-type opioid receptor; assay: Percent maximal stimulation in [35S]-GTP-gamma S binding assay mediated by the Opioid receptor mu 1 in chinese Hamster Ovary (CHO)membranes
[8] = target: T1, Kappa-type opioid receptor; assay: Percent maximal stimulation in [35S]-GTP-gamma S binding assay mediated by the Opioid receptor kappa 1 in chinese Hamster Ovary (CHO)membranes; assay type: functional
Mu-type opioid receptor [9] = target: T2, Mu-type opioid receptor; assay: Inhibitory activity was determined in stimulating [35S]-GTP-gamma S binding mediated by the Opioid receptor mu 1 in chinese Hamster Ovary (CHO)membranes
Mu-type opioid receptor [10] = target: T2, Mu-type opioid receptor; assay: Maximal percent inhibitory activity was determined in stimulating [35S]-GTP-gamma S binding mediated by the Opioid receptor mu 1 in chinese Hamster Ovary (CHO) cell membranes
How it was run: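 Antagonist mode: human μ-CHO membranes (7.5 μg protein) with 200 nM DAMGO plus varying compound concentrations, 3 μM GDP, […] [35S]GTPγS, 60 min at 30 °C, pH 7.4 buffer with Mg2+/NaCl/EGTA; filtration, counting.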

[11] = target: T1, Kappa-type opioid receptor; assay: Inhibitory activity in stimulating [35S]-GTP-gamma S binding mediated by the Opioid receptor kappa 1 in chinese Hamster Ovary (CHO) cell membranes was determined; assay type: functional
Mu-type opioid receptor [12] = target: T2, Mu-type opioid receptor
[13] = target: T1, Kappa-type opioid receptor; assay: Inhibitory activity in stimulating [35S]-GTP-gamma S binding mediated by the Opioid receptor kappa 1 in chinese Hamster Ovary (CHO) cell membranes; assay type: functional
How it was run: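 Antagonist mode: membranes of CHO cells stably expressing human κ receptor (15 µg protein/tube) incubated with varying compound concentrations plus 100 nM U50,488, 60 min at 30 °C, in Tris/MgCl2/NaCl/EGTA buffer pH 7.4 with 3 µM GDP and [35S]GTPγS. Filtration, scintillation counting. Nonspecific binding with 10 µM GTPγS.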

T1 sequence (P41145 whole entry): as the sequence (P41145 whole entry, looked up) above

| Compound | Ki [1] | Ki (Mu-type opioid receptor [2]) | Ki [3] | Selectivity [4] | Selectivity [5] | NE [6] | Emax (Mu-type opioid receptor [7]) | Emax [8] | IC50 (Mu-type opioid receptor [9]) | Imax (Mu-type opioid receptor [10]) | EC50 [11] | EC50 (Mu-type opioid receptor [12]) | IC50 [13] | NT [6] |
| --- | --- | --- | --- | --- | --- | --- | --- | --- | --- | --- | --- | --- | --- | --- |
| Oc1ccc2c(c1)[C@@]13CCCC[C@H]1[C@@H](C2)N(CCCN1CC[C@]24CCCC[C@H]2[C@H]1Cc1ccc(O)cc14)CC3 | 24 nM | 48 nM | 600 nM | 25 | 2 | – | – | – | – | – | – | – | – | – |
| O=C(CCCCCCCCCCC(=O)Oc1ccc2c(c1)[C@@]13CCCC[C@H]1[C@@H](C2)N(CC1CCC1)CC3)Oc1ccc2c(c1)[C@@]13CCCC[C@H]1[C@@H](C2)N(CC1CCC1)CC3 | 1.1 nM | 1.8 nM | 82 nM | 75 | 2 | inactive | 14% | 90% | 100 nM | 60% | 8.1 nM | – | – | – |
| O=C(Oc1ccc2c(c1)[C@@]13CCCC[C@H]1[C@@H](C2)N(CC1CCC1)CC3)c1cccc(C(=O)Oc2ccc3c(c2)[C@@]24CCCC[C@H]2[C@@H](C3)N(CC2CCC2)CC4)c1 | 3.4 nM | 3.3 nM | 920 nM | 270 | 1 | – | – | – | – | – | – | – | – | – |
| c1cc2c(cc1OCCCCOc1ccc3c(c1)[C@@]14CCCC[C@H]1[C@@H](C3)N(CC1CCC1)CC4)[C@@]13CCCC[C@H]1[C@@H](C2)N(CC1CCC1)CC3 | 18 nM | 29 nM | 730 nM | 40 | 2 | – | – | – | – | – | – | – | – | – |
| O=C(CCCCCCCCC(=O)Oc1ccc2c(c1)[C@@]13CCCC[C@H]1[C@@H](C2)N(CC1CCC1)CC3)Oc1ccc2c(c1)[C@@]13CCCC[C@H]1[C@@H](C2)N(CC1CCC1)CC3 | 0.049 nM | 0.09 nM | 4.2 nM | 90 | 2 | inactive | 50% | 60% | 16 nM | 60% | 0.85 nM | 1.3 nM | – | – |
| Oc1ccc2c(c1)[C@@]13CCCC[C@H]1[C@@H](C2)N(CC1CC1)CC3 | – | – | – | – | – | – | – | – | – | 50% | – | – | – | – |
| c1cc2c(cc1OCCCCCCCCCCOc1ccc3c(c1)[C@@]14CCCC[C@H]1[C@@H](C3)N(CC1CCC1)CC4)[C@@]13CCCC[C@H]1[C@@H](C2)N(CC1CCC1)CC3 | 120 nM | 66 nM | 2500 nM | 20 | 0.5 | – | – | – | – | – | – | – | – | – |
| O=C(CCC(=O)Oc1ccc2c(c1)[C@@]13CCCC[C@H]1[C@@H](C2)N(CC1CC1)CC3)Oc1ccc2c(c1)[C@@]13CCCC[C@H]1[C@@H](C2)N(CC1CC1)CC3 | 0.1 nM | 0.14 nM | 3.8 nM | 40 | 1 | – | 10% | 70% | 1.8 nM | 60% | 3.3 nM | – | – | – |
| O=C(/C=C/C(=O)Oc1ccc2c(c1)[C@@]13CCCC[C@H]1[C@@H](C2)N(CC1CCC1)CC3)Oc1ccc2c(c1)[C@@]13CCCC[C@H]1[C@@H](C2)N(CC1CCC1)CC3 | 0.078 nM | 0.2 nM | 9.4 nM | 120 | 3 | – | 50% | 90% | 610 nM | 100% | 2.3 nM | 2.9 nM | 2400 nM | – |
| O=C(Oc1ccc2c(c1)[C@@]13CCCC[C@H]1[C@@H](C2)N(CC1CCC1)CC3)c1ccc(C(=O)Oc2ccc3c(c2)[C@@]24CCCC[C@H]2[C@@H](C3)N(CC2CCC2)CC4)cc1 | 4.2 nM | 4.7 nM | 400 nM | 100 | 1 | – | – | – | – | – | – | – | – | – |
| CN1CC[C@]23CCCC[C@H]2[C@H]1Cc1ccc(O)cc13 [LEVORPHANOL] | 2.3 nM | – | – | – | – | – | – | – | – | – | – | – | – | – |
| COC(=O)CCCCCCCCC(=O)Oc1ccc2c(c1)[C@@]13CCCC[C@H]1[C@@H](C2)N(CC1CCC1)CC3 | 0.07 nM | 0.23 nM | 44 nM | 630 | 3 | – | 60% | 90% | 130 nM | 50% | 5.7 nM | 8 nM | – | inactive |
| O=C(Oc1ccc2c(c1)[C@@]13CCCC[C@H]1[C@@H](C2)N(CC1CCC1)CC3)[C@H]1C[C@H]1C(=O)Oc1ccc2c(c1)[C@@]13CCCC[C@H]1[C@@H](C2)N(CC1CCC1)CC3 | 0.17 nM | 0.28 nM | 16 nM | 90 | 2 | – | – | – | – | – | – | – | – | – |
| O=C(CCCCCCC(=O)Oc1ccc2c(c1)[C@@]13CCCC[C@H]1[C@@H](C2)N(CC1CCC1)CC3)Oc1ccc2c(c1)[C@@]13CCCC[C@H]1[C@@H](C2)N(CC1CCC1)CC3 | 0.65 nM | 0.89 nM | 24 nM | 37 | 1 | inactive | 60% | 80% | 90 nM | 100% | 11 nM | 10 nM | – | – |
| O=C(CCCCCCCC(=O)Oc1ccc2c(c1)[C@@]13CCCC[C@H]1[C@@H](C2)N(CC1CCC1)CC3)Oc1ccc2c(c1)[C@@]13CCCC[C@H]1[C@@H](C2)N(CC1CCC1)CC3 | 0.59 nM | 0.97 nM | 21 nM | 35 | 2 | inactive | 57% | 80% | 360 nM | 54% | 15 nM | 11 nM | – | – |
| Oc1ccc2c(c1)[C@@]13CCCC[C@H]1[C@@H](C2)N(CC1CCC1)CC3 [BUTORPHAN] | 0.079 nM | – | – | – | – | – | – | – | – | – | 1.3 nM | – | – | – |
| O=C(CCC(=O)Oc1ccc2c(c1)[C@@]13CCCC[C@H]1[C@@H](C2)N(CC1CCC1)CC3)Oc1ccc2c(c1)[C@@]13CCCC[C@H]1[C@@H](C2)N(CC1CCC1)CC3 | 0.076 nM | 0.16 nM | 9.4 nM | 120 | 2 | inactive | 50% | 70% | 170 nM | 50% | 4.5 nM | 7.4 nM | – | – |
| O=C(CCCC(=O)Oc1ccc2c(c1)[C@@]13CCCC[C@H]1[C@@H](C2)N(CC1CCC1)CC3)Oc1ccc2c(c1)[C@@]13CCCC[C@H]1[C@@H](C2)N(CC1CCC1)CC3 | 1.2 nM | 3.3 nM | 80 nM | 70 | 3 | – | – | – | – | – | – | – | – | – |
| O=C(CCCCCCCCC(=O)Oc1ccc2c(c1)[C@@]13CCCC[C@H]1[C@@H](C2)N(CC1CC1)CC3)Oc1ccc2c(c1)[C@@]13CCCC[C@H]1[C@@H](C2)N(CC1CC1)CC3 | 0.41 nM | 0.93 nM | 32 nM | 80 | 2 | – | 30% | 90% | 90 nM | 100% | 4.9 nM | – | – | – |
| Oc1ccc2c(c1)[C@@]13CCCC[C@H]1[C@@H](C2)N(CCCCCCN1CC[C@]24CCCC[C@H]2[C@H]1Cc1ccc(O)cc14)CC3 | 50 nM | 52 nM | 370 nM | 7 | 1 | – | – | – | – | – | – | – | – | – |
